Experiments:
[1] = biological target: T1, Mitogen-activated protein kinase 12 (Homo sapiens) (UniProt P53778); experiment: Inhibition of p38-gamma at 10 uM by HTRF assay relative to control
T1 sequence (whole entry): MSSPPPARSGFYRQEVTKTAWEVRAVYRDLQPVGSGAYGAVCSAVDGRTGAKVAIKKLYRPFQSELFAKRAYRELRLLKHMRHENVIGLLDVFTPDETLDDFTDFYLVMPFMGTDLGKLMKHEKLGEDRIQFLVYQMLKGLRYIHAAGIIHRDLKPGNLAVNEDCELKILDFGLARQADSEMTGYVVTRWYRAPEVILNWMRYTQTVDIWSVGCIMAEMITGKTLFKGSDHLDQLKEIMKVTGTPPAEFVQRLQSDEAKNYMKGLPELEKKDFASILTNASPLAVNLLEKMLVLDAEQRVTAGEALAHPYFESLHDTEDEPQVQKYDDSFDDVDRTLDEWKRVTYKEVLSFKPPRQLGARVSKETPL
Procedure, shortened: (§1)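 HTRF kinase assay, one panel of kinases. Inhibitor stock 50 µM in 100% DMSO; tested at 10 µM. ATP and substrate at final levels near Km. Final buffer: 50 mM Hepes/NaOH pH 7.4, 40 µM Na3VO4, 0.005% Tween-20, 1 mM DTT, MnCl2 or MgCl2 at kinase-dependent levels. Started by adding ATP/substrate. Reaction run at room temperature, time varied by kinase. Detection mix in 50 mM Hepes pH 7.4, 0.1% BSA, 150 mM KF, incubated ≥1 h at room temperature. Activity expressed as % of uninhibited control; n=2.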

[2] = biological target: MAP kinase-activated protein kinase 2 (Homo sapiens) (UniProt P49137); experiment: Inhibition of MAPKAPK2 at 10 uM by HTRF assay relative to control; procedure, shortened: as §1
[3] = biological target: T2, Calcium/calmodulin-dependent protein kinase type IV (Homo sapiens) (UniProt Q16566); experiment: Inhibition of CaMK4 at 10 uM by HTRF assay relative to control; procedure, shortened: as §1
T2 sequence (whole entry): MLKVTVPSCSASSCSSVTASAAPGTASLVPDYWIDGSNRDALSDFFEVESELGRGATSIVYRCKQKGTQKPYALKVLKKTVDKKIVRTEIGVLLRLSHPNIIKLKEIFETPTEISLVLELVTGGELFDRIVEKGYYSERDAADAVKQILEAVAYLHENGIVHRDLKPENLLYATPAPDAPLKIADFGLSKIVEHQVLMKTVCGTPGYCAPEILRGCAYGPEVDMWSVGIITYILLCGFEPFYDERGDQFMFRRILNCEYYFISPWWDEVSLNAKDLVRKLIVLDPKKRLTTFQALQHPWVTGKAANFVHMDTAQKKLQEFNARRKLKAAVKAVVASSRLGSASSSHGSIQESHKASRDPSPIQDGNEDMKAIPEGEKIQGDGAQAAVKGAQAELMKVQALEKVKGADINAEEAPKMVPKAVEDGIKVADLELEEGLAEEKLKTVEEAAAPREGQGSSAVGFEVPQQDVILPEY

[4] = Inhibition of PKA at 10 uM by HTRF assay relative to control; procedure, shortened: as §1
[5] = biological target: Ribosomal protein S6 kinase beta-1 (Homo sapiens) (UniProt P23443); experiment: Inhibition of p70S6K at 10 uM by HTRF assay relative to control; procedure, shortened: as §1
[6] = biological target: Tyrosine-protein kinase Lyn (Homo sapiens) (UniProt P07948); experiment: Inhibition of Lyn at 10 uM by HTRF assay relative to control; procedure, shortened: as §1
[7] = biological target: T3, Tyrosine-protein kinase JAK3 (Homo sapiens) (UniProt P52333); experiment: Inhibition of JAK3 at 10 uM by HTRF assay relative to control; procedure, shortened: as §1
T3 sequence (whole entry): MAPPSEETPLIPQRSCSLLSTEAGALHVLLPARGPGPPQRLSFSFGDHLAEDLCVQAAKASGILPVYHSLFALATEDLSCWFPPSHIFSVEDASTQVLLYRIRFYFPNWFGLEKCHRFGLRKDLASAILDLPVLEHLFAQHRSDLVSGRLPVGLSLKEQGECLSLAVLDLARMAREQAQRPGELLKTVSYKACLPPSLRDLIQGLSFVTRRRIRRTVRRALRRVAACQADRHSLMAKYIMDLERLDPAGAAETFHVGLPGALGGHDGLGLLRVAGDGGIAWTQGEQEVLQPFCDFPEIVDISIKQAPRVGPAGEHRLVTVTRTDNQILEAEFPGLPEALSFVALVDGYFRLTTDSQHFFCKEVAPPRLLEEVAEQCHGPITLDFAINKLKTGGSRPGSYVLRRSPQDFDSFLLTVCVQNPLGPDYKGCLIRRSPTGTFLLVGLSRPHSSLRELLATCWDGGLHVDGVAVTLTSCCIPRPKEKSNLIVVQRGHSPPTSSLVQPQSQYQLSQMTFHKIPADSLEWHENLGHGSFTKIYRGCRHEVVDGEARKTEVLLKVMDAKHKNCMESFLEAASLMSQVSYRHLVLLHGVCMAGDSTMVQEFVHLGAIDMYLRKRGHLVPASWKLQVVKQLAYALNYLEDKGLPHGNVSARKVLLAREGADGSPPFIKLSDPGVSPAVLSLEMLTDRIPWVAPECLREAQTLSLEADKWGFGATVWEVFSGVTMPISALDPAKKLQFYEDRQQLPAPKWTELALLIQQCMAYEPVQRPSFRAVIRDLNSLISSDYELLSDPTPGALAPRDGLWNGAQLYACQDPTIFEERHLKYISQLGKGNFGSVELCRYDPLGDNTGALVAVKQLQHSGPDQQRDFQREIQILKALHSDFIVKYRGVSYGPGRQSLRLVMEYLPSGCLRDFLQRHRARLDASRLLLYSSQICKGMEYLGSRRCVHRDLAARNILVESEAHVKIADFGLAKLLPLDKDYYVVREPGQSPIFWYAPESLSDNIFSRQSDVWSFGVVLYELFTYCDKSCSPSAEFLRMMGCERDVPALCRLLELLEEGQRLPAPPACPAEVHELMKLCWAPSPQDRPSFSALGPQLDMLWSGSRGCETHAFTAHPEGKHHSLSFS

[8] = biological target: Focal adhesion kinase 1 (Homo sapiens) (UniProt Q05397); experiment: Inhibition of FAK at 10 uM by HTRF assay relative to control; procedure, shortened: as §1
[9] = biological target: Tyrosine-protein kinase ABL1 (Homo sapiens) (UniProt P00519); experiment: Inhibition of Abl at 10 uM by HTRF assay relative to control; procedure, shortened: as §1
[10] = biological target: High affinity nerve growth factor receptor (Homo sapiens) (UniProt P04629); experiment: Inhibition of TrkA at 10 uM by HTRF assay relative to control; procedure, shortened: as §1
[11] = biological target: Platelet-derived growth factor receptor beta (Homo sapiens) (UniProt P09619); experiment: Inhibition of PDGFRbeta at 10 uM by HTRF assay relative to control; procedure, shortened: as §1

MAP kinase-activated protein kinase 2 (Homo sapiens), sequence (P49137 whole entry, looked up): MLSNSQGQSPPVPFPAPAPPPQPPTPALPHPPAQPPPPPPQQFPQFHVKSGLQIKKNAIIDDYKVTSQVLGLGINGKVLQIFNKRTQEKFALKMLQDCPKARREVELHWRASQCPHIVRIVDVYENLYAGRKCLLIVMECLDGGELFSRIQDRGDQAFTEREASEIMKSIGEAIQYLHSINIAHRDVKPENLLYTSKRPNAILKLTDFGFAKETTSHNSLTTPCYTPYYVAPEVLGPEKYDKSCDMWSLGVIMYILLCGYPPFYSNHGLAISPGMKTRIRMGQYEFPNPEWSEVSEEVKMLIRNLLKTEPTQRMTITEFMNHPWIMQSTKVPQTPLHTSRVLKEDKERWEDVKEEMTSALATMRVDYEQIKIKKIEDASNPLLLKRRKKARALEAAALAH
Focal adhesion kinase 1 (Homo sapiens), sequence (Q05397 2-1052 limits assumed): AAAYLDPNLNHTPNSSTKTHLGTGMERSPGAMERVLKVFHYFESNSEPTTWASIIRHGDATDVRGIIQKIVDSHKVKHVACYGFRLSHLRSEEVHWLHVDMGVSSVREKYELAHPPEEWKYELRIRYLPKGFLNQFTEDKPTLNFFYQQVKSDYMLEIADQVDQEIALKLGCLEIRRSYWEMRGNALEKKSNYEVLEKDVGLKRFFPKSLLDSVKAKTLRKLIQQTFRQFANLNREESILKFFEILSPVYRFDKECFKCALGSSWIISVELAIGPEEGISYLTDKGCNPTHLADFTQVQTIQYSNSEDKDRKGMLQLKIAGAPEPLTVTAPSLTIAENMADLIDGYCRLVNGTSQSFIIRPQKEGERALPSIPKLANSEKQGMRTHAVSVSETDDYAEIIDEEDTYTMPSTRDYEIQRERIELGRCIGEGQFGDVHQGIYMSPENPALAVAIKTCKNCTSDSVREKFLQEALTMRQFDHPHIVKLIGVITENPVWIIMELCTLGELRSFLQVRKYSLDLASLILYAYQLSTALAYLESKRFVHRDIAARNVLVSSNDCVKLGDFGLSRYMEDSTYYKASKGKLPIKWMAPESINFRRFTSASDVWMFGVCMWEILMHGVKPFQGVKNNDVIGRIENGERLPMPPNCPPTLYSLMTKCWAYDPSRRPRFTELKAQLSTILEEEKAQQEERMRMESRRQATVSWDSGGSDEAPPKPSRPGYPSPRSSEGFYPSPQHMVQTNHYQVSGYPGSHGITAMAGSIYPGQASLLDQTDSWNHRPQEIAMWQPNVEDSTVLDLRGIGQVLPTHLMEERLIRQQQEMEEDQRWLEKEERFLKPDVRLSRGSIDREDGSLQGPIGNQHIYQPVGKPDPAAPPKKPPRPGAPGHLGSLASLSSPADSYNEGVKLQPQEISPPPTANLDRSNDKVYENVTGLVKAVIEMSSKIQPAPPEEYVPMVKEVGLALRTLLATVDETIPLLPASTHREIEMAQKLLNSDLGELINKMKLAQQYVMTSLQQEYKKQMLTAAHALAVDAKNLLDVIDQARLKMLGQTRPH
High affinity nerve growth factor receptor (Homo sapiens), sequence (P04629 33-796 limits assumed): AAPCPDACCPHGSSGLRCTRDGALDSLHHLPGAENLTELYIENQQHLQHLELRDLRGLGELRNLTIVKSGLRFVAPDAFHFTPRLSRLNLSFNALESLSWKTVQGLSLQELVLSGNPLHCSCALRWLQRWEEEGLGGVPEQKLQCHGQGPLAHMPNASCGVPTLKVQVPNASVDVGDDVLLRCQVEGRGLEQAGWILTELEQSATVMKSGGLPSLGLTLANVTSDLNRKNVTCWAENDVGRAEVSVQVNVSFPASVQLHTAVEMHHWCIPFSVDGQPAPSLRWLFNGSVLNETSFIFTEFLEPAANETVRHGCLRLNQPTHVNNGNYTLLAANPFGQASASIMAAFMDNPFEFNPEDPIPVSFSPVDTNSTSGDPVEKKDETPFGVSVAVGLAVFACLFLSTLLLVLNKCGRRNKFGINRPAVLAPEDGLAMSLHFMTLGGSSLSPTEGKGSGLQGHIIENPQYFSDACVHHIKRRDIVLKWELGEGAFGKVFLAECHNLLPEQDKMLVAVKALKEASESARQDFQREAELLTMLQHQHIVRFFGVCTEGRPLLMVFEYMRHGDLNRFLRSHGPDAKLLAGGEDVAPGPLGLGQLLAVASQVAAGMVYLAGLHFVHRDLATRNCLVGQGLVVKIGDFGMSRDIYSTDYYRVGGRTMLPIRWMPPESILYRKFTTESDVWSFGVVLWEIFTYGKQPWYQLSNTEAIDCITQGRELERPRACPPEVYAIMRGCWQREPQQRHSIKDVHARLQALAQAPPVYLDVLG
Ribosomal protein S6 kinase beta-1 (Homo sapiens), sequence (P23443 whole entry, looked up): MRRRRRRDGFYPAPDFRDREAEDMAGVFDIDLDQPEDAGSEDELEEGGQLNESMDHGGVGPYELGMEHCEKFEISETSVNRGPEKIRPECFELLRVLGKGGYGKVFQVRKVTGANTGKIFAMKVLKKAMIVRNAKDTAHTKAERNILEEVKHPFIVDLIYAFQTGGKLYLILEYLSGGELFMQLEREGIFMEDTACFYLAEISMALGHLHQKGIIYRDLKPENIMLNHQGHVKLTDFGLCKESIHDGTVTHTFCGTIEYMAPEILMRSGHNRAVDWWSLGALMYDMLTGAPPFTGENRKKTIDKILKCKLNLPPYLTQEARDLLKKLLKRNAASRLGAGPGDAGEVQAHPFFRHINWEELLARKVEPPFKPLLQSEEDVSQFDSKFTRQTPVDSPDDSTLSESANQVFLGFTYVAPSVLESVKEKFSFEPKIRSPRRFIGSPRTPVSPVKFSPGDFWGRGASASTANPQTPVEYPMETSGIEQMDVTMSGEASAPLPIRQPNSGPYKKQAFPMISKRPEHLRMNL
Tyrosine-protein kinase Lyn (Homo sapiens), sequence (P07948 2-512 limits assumed): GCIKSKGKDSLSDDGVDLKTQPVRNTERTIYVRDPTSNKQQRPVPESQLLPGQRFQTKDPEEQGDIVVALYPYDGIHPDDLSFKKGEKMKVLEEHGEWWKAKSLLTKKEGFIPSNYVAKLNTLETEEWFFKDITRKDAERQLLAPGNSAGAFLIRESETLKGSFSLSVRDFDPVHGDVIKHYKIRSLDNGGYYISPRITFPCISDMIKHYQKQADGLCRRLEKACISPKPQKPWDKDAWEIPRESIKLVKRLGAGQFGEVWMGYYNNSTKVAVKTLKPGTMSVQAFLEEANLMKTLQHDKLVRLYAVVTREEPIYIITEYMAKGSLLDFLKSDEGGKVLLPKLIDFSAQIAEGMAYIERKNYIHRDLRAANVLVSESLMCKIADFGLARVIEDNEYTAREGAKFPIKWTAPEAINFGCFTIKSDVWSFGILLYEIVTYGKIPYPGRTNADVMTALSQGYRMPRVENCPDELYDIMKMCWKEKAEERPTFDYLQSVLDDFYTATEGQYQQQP
Tyrosine-protein kinase ABL1 (Homo sapiens), sequence (P00519 whole entry): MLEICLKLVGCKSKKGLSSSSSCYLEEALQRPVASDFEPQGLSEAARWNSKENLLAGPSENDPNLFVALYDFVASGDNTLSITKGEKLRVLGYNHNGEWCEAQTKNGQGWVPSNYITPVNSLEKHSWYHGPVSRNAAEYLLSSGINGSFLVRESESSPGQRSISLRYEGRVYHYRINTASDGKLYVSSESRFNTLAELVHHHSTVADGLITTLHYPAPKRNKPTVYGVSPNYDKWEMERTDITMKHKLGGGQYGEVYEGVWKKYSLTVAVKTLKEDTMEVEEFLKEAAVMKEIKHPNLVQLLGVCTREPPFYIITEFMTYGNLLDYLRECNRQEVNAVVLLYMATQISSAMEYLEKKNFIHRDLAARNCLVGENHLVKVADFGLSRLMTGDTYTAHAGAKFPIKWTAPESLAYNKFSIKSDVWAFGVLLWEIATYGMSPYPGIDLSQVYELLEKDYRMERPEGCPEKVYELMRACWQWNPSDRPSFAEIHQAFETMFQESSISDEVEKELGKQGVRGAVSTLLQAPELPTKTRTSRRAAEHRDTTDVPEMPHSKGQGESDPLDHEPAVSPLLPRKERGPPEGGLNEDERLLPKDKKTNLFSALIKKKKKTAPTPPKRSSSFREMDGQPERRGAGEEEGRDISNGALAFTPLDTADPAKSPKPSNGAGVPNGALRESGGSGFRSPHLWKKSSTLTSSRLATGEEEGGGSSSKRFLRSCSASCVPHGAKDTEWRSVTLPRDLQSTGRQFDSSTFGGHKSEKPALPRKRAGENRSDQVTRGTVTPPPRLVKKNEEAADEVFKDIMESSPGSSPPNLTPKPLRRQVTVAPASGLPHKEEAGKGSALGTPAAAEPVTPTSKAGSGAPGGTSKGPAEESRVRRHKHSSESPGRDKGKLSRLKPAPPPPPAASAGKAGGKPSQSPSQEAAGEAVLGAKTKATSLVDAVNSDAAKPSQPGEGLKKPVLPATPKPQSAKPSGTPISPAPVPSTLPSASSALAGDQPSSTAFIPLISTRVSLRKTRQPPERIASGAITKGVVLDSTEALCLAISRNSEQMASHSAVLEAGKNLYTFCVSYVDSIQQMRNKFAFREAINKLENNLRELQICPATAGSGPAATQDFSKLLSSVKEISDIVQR

SMILES | inhibition [1] [%] | inhibition [2] [%] | inhibition [3] [%] | inhibition [4] [%] | inhibition [5] [%] | inhibition [6] [%] | inhibition [7] [%] | inhibition [8] [%] | inhibition [9] [%] | inhibition [10] [%] | inhibition [11] [%]
COc1cccc(Nc2cc(Nc3cccc(C(=O)N(C)CCc4ccccn4)c3)nc(N)n2)c1 | 3 | 0 | 0 | 0 | 8 | 9 | 18 | 11 | 8 | 9 | 3
Cc1cccc(N(C)c2cc(Nc3cccc(C(=O)N4CCCC5CCCCC54)c3)ncn2)c1 (centres undefined) | 1 | 0 | 0 | 0 | 12 | 9 | 0 | 8 | 13 | 12 | 5
Cc1cccc(N(C)c2cc(Nc3cccc(C(=O)NCCCn4ccnc4)c3)ncn2)c1 | 2 | 0 | 0 | 0 | 8 | 27 | 3 | 15 | 71 | 7 | 37
O=C(c1nc(SCc2ccc(Cl)cc2)n2ccccc12)N1CCN(c2cc(Nc3cccc(Br)c3)ncn2)CC1 | 0 | 2 | 0 | 1 | 6 | 4 | 0 | 1 | 10 | 5 | 10
CN(C)CC(C)(C)CNC(=O)c1cccc(Nc2nccc(Nc3ccc4ncsc4c3)n2)c1 | 9 | 0 | 16 | 12 | 18 | 75 | 91 | 97 | 96 | 75 | 99
Cc1cccc(N(C)c2cc(Nc3cccc(C(=O)NCc4ccncc4)c3)ncn2)c1 | 3 | 0 | 0 | 0 | 9 | 19 | 0 | 20 | 53 | 13 | 33
Cc1cccc(Nc2nccc(Nc3cccc(C(=O)N(C)CCc4ccccn4)c3)n2)c1 | 2 | 0 | 0 | 0 | 9 | 47 | 50 | 99 | 38 | 60 | 93
COc1ccc(NC(=O)Cc2ccc(Nc3cc(N(C)c4cccc(C)c4)ncn3)cc2)cn1 | 1 | 0 | 0 | 0 | 6 | 18 | 4 | 5 | 13 | 10 | 22

Results, then the compound that gave them:

inhibition [1] [%] | inhibition [2] [%] | inhibition [3] [%] | inhibition [4] [%] | inhibition [5] [%] | inhibition [6] [%] | inhibition [7] [%] | inhibition [8] [%] | inhibition [9] [%] | inhibition [10] [%] | inhibition [11] [%] | SMILES
0 | 1 | 0 | 0 | 3 | 3 | 0 | 4 | 1 | 0 | 4 | CC(=O)CCCCC(=O)N1CCN(c2nccc(Oc3cccc(C)c3)n2)CC1
0 | 0 | 0 | 0 | 7 | 7 | 0 | 3 | 0 | 9 | 8 | Nc1nc(N2CCOCC2)cc(N2CCC(C(=O)NCc3cccs3)CC2)n1
1 | 1 | 0 | 1 | 5 | 0 | 6 | 7 | 0 | 9 | 6 | Nc1nc(Nc2ccc3ncsc3c2)cc(N2CCC[C@H]2C(=O)N[C@@H](CO)c2ccccc2)n1
0 | 0 | 0 | 0 | 8 | 2 | 2 | 0 | 3 | 10 | 5 | O=C(CN1CCN(c2ncnc3c2CN(Cc2ccccc2)CC3)CC1)Nc1cc(F)ccc1F
3 | 0 | 0 | 0 | 7 | 6 | 0 | 5 | 6 | 2 | 1 | Cc1cccc(N(C)c2cc(N3CCN(C(=O)Cc4c[nH]c5ccccc45)CC3)ncn2)c1
0 | 0 | 0 | 0 | 7 | 6 | 0 | 3 | 6 | 7 | 0 | COc1cccc(Nc2cc(N3CCC[C@H]3C(=O)NCCc3ccc(O)cc3)nc(N)n2)c1

Reference: ChEMBL document CHEMBL1150387, “Development and experimental validation of a docking strategy for the generation of kinase-targeted libraries” (J Med Chem, 2008)
